ChEMBL document CHEMBL1142748, “The tert-butyl dimethyl silyl group as an enhancer of drug cytotoxicity against human tumor cells” (Bioorg Med Chem Lett, 2005)
The source made the active and inactive calls. The rule behind the calls is not given here.

Assays:
MCF7S [1] = test: Concentration required for 50% reduction of cellular net growth of MCF-7 human breast cancer cells; format: functional
Summary of the method: (§1)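 MCF7 breast cancer cells were grown in 96-well format following a modified NCI protocol. Compounds in DMSO were tested in duplicate at five 10-fold dilutions, and controls received equivalent DMSO. After 48 h exposure, cells were fixed with ice-cold 50% (w/v) TCA for 60 min at 4 °C, then stained by SRB and read at OD 490 nm. Percent growth came from start versus end OD, corrected for medium background. GI50 and TGI were taken from curves as the mean of 2–4 experiments ± SD.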

HL-60 [2] = test: Concentration required for Total growth inhibition of HL60 human leukemia cells; format: functional
Summary of the method: (§2)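 HL60 leukemia cells were grown in 96-well format following a modified NCI protocol. Compounds in DMSO were tested in duplicate at five 10-fold dilutions, and controls received equivalent DMSO. After 48 h exposure, cells were fixed with ice-cold 80% (w/v) TCA for 60 min at 4 °C, then stained by SRB and read at OD 490 nm. Percent growth came from start versus end OD, corrected for medium-only background. GI50 and TGI were read from dose–response curves as the mean of 2–4 experiments ± SD.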

MCF7S [3] = test: Concentration required for Total growth inhibition of MCF-7 human breast cancer cells; format: functional; summary of the method: as §1
HL-60 [4] = test: Concentration required for 50% reduction of cellular net growth of HL60 human leukemia cells; format: functional; summary of the method: as §2
HL-60 [5] = test: Concentration required for 50% reduction of cellular net growth of HL60 human leukemia cells; na=no activity; format: functional, cell-based; summary of the method: as §2
MCF7S [6] = test: Concentration required for 50% reduction of cellular net growth of MCF-7 human breast cancer cells;na=no activity; format: functional, cell-based; summary of the method: as §1
MCF7S [7] = test: Lethal concentration required for net loss in 50% of MCF-7 human breast cancer cells; format: functional; details: read-out: LC50 (the source's name)
Summary of the method: (§3)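 Modified NCI protocol with SRB read-out after 48 h drug exposure. Compounds were diluted from a DMSO stock at 400× the top final concentration, at five 10-fold dilutions in duplicate, with DMSO-matched controls. Cells were fixed with ice-cold TCA (80% w/v for HL60, 50% w/v for MCF7) for 60 min at 4 °C. OD was read at 490 nm and corrected for medium-only background. Percent growth came from OD at the start versus the end of exposure. LC50 is the concentration giving net loss of 50% of cells, from dose-response curves; values are means of 2–4 experiments.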

HL-60 [8] = test: Lethal concentration required for net loss in 50% of HL60 human leukemia cells; format: functional; details: read-out: LC50 (the source's name); summary of the method: as §3
MCF7S [9] = test: Concentration required for 50% reduction of cellular net growth of MCF-7 human breast cancer cells; na=no activity; format: functional, cell-based; summary of the method: as §1

SMILES | GI50 (MCF7S [1]) | TGI (MCF7S [3]) [µM] | GI50 (HL-60 [4]) [µM] | GI50 (HL-60 [5]) | other results
COC(=O)/C=C/C[C@H]1OCCC[C@@H]1O[Si](C)(C)C(C)(C)C | 18 µM | 48 | 22 | – | TGI (HL-60 [2]): 77 µM
OC/C=C/[C@H]1OCCC[C@@H]1O | – | – | – | inactive | GI50 (MCF7S [6]): inactive
COC(=O)/C=C/[C@H]1OCCC[C@@H]1O[Si](C)(C)C(C)(C)C | 24 µM | 80 | 22 | – | TGI (HL-60 [2]): 69 µM; CC50 (MCF7S [7]): 94 µM
CC(C)(C)[Si](C)(C)OC/C=C/[C@H]1OCCC[C@@H]1O | 86 µM | – | – | inactive | –
CC(C)(C)[Si](C)(C)O[C@H]1CCCO[C@@H]1CC#N | – | – | – | inactive | –
CC(C)(C)[Si](C)(C)O[C@H]1CCCO[C@@H]1CC=O | 21 µM | 82 | 40 | – | –
CC(C)(C)[Si](C)(C)O[C@H]1CCCO[C@@H]1C/C=C/CO | 25 µM | 83 | 27 | – | –
COC(=O)/C=C/C[C@H]1OCCC[C@@H]1OC(=O)c1ccccc1 | inactive | – | – | inactive | –
COC(=O)/C=C\[C@H]1OCCC[C@@H]1O[Si](C)(C)C(C)(C)C | 32 µM | 82 | – | inactive | –
COC(=O)/C=C/C[C@H]1OCCC[C@@H]1O | – | – | – | inactive | GI50 (MCF7S [6]): inactive
CC(C)(C)[Si](C)(C)O[C@H]1CCCO[C@@H]1/C=C\CO | 6.4 µM | 23 | 26 | – | CC50 (HL-60 [8]): 88 µM; TGI (HL-60 [2]): 64 µM; CC50 (MCF7S [7]): 63 µM
CC(C)(C)[Si](C)(C)O[C@H]1CCCO[C@@H]1CCO | 55 µM | – | 46 | – | –
COC(=O)/C=C/C[C@H]1OCCC[C@@H]1OC(C)=O | – | – | – | inactive | GI50 (MCF7S [9]): inactive
C=CCO[C@H]1CCCO[C@@H]1CC=O | – | – | – | inactive | –
CC(C)(C)[Si](C)(C)O[C@H]1CCCO[C@@H]1/C=C/CO | 61 µM | – | 31 | – | –
